Key:
Canis familiaris [1] = organism: Canis familiaris; test: Mean effective dose required to suppress ventricular ectopic rate in dog greater than or equal to 25% for a minimum duration of 10 min; type: functional; conditions: Canis lupus familiaris, Cardiac ventricle, read-out: MED
Canis familiaris [2] = organism: Canis familiaris; test: Mean effective dose required to suppress ventricular ectopic rate in dog greater than or equal to 25% for a minimum duration of 10 min; Side effects; type: functional, organism-based; conditions: Canis lupus familiaris; Cardiac ventricle
[3] = biological target: T1, Muscarinic acetylcholine receptor (Rattus norvegicus) (UniProt P08482+P08483+P08485+P08911+P10980); test: (§1) Ratio of Muscarinic acetylcholine receptor affinity (IC50) of test compound to that of disopyramide; type: protein assay
[4] = biological target: T1, Muscarinic acetylcholine receptor (Rattus norvegicus); test: Ratio of Muscarinic acetylcholine receptor affinity (IC50) of test compound to that of disopyramide; 1/2; type: protein assay
Canis familiaris [5] = test: Myocardial depression determined by monitoring the maximum rate of rise of left ventricular pressure in dog at 10 mg/kg dose; type: functional, Canis lupus familiaris, Heart left ventricle
[6] = biological target: T1, Muscarinic acetylcholine receptor (Rattus norvegicus); test: as §1; type: protein assay; remark: listed apart in the source
How it was run: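 Muscarinic receptor binding by displacement of [³H]QNB, test compound at three to six concentrations in triplicate. IC50 from log probit analysis. Value expressed as IC50(test)/IC50(disopyramide).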

Canis familiaris [7] = organism: Canis familiaris; test: Mean effective dose required to suppress ventricular ectopic rate in dog greater than or equal to 25% for a minimum duration of 10 min; Lethal; type: functional; conditions: Canis lupus familiaris, Cardiac ventricle, read-out: MED
[8] = biological target: T1, Muscarinic acetylcholine receptor (Rattus norvegicus); test: Ratio of Muscarinic acetylcholine receptor affinity (IC50) of test compound to that of disopyramide; 1/6; type: protein assay
Canis familiaris [9] = test: Myocardial depression determined by monitoring the maximum rate of rise of left ventricular pressure in dog at 9 mg/kg dose; type: functional, Canis lupus familiaris, Heart left ventricle
How it was run: (§2)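 Closed-chest anesthetized dogs given compound intravenously at the stated dose; myocardial depression taken as percent decrease in maximum rate of rise of left ventricular pressure (max dP/dt), mean ± standard error of the mean over the dogs tested. ≤25% depression at the mean effective antiarrhythmic dose was deemed acceptable.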

[10] = biological target: T1, Muscarinic acetylcholine receptor (Rattus norvegicus); test: Ratio of Muscarinic acetylcholine receptor affinity (IC50) of test compound to that of disopyramide; 1/24; type: protein assay
Canis familiaris [11] = test: Myocardial depression determined by monitoring the maximum rate of rise of left ventricular pressure in dog at 3 mg/kg dose; type: functional, Canis lupus familiaris, Heart left ventricle; how it was run: as §2
[12] = biological target: T1, Muscarinic acetylcholine receptor (Rattus norvegicus); test: Ratio of Muscarinic acetylcholine receptor affinity (IC50) of test compound to that of disopyramide; 1/16; type: protein assay
[13] = biological target: T1, Muscarinic acetylcholine receptor (Rattus norvegicus); test: Ratio of Muscarinic acetylcholine receptor affinity (IC50) of test compound to that of disopyramide; 1/4; type: protein assay

Question: With `CC(C)N(CCC1(c2ccccc2Cl)CC2CCCCN2C1=O)C(C)C` (centres undefined) as the compound, how does the minimal effective dose (Canis familiaris [1]) read?
Answer: Its minimal effective dose is 3.5 mg/kg.

Question: What about the MED (Canis familiaris [2]) of the same compound?
Answer: Its MED is “Side effects”.

Question: What about the Ratio [3] of the same compound?
Answer: Its Ratio is 1.

Question: And the Ratio [4]?
Answer: The Ratio was 0.5.

Question: `CC(C)N(CCC(C(N)=O)(c1ccccc1)c1ccccn1)C(C)C` (centres undefined) [DISOPYRAMIDE] was tested. Which minimal effective dose (Canis familiaris [1]) did it give?
Answer: Its minimal effective dose is 10 mg/kg.

Question: What about the Decrease (Canis familiaris [5]) of the same compound?
Answer: Its Decrease is 56%.

Question: And the Ratio [6]?
Answer: Its Ratio is 1.

Question: `CC(C)N(CCC(CCN1CCCCC1)(C(N)=O)c1ccccc1Cl)C(=O)c1ccccc1` (centres undefined) was tested. Which minimal effective dose (Canis familiaris [1]) did it give?
Answer: Its minimal effective dose is 2 mg/kg.

Question: And the minimal effective dose (Canis familiaris [7])?
Answer: Its minimal effective dose is 5 mg/kg.

Question: Which minimal effective dose (Canis familiaris [1]) does the source give for `CC(C)N(CCC1(c2ccccc2)CC2CCCCN2C1=O)C(C)C.Cl` (centres undefined) here?
Answer: Its minimal effective dose is 10 mg/kg.

Question: What about the Ratio [8] of the same compound?
Answer: The Ratio was 0.167.

Question: For `CC(=O)N(CCC(CCN1CCCCC1)(C(N)=O)c1ccccc1Cl)C(C)C` (centres undefined) [BIDISOMIDE], which minimal effective dose (Canis familiaris [1]) is on record?
Answer: Its minimal effective dose is 9 mg/kg.

Question: And the Decrease (Canis familiaris [9])?
Answer: The Decrease was 20%.

Question: And the Ratio [10]?
Answer: Its Ratio is 0.0417.

Question: Which results are given for `CC(C)N(CCC1(c2ccc(-c3ccccc3)cc2)CC2CCCCN2C1=O)C(C)C` (centres undefined)?
Answer: minimal effective dose (Canis familiaris [1]): 3 mg/kg; Decrease (Canis familiaris [11]): 35%; Ratio [12]: 0.0625

Question: How did the minimal effective dose (Canis familiaris [1]) turn out when `CC(C)N(CCC(CCC1CCCCN1)(C(N)=O)c1ccccc1Cl)C(C)C` (centres undefined) was run?
Answer: Its minimal effective dose is 12.5 mg/kg.

Question: What about the Ratio [13] of the same compound?
Answer: Its Ratio is 0.25.
